Converted amounts (≈) assume the structure as drawn. The source made the active and inactive calls. No cut-off for these calls is given here.
Columns and labels:
Pseudomonas aeruginosa [1] = test: Antibacterial activity against Pseudomonas aeruginosa FP1380 expressing constitutive AmpC; format: functional
Summary of the method: (§1)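 MIC by agar dilution (CLSI M7-A7) on Mueller-Hinton agar with twofold serial drug dilutions; 10^4 CFU spotted per spot; aerobic incubation 18 to 20 h at 35°C; MIC read as lowest concentration preventing visible growth.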

Pseudomonas aeruginosa [2] = test: Antibacterial activity against Pseudomonas aeruginosa PAO1456 expressing constitutive AmpC; format: functional
Summary of the method: (§2)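 Agar dilution MIC per NCCLS (CLSI) M7-A7 on Mueller-Hinton agar with twofold serial drug dilutions. Inoculum 10^4 CFU per spot, aerobic incubation 18 to 20 h at 35°C. MIC is the lowest concentration preventing visible growth.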

Pseudomonas aeruginosa [3] = test: Antibacterial activity against Pseudomonas aeruginosa PAO4069 expressing inducible AmpC; format: functional; summary of the method: as §2
Pseudomonas aeruginosa [4] = test: Antibacterial activity against Pseudomonas aeruginosa KG2212 producing MexAB-OprM efflux pump; format: functional; summary of the method: as §2
Pseudomonas aeruginosa [5] = test: Antibacterial activity against Pseudomonas aeruginosa KG3056 producing MexCD-OprJ efflux pump; format: functional; summary of the method: as §2
Pseudomonas aeruginosa [6] = test: Antibacterial activity against Pseudomonas aeruginosa KG4545 producing MexXY efflux pump; format: functional; summary of the method: as §2
Escherichia coli [7] = test: Antibacterial activity against Escherichia coli C600 expressing ESBL TEM3; format: functional; summary of the method: as §1
Escherichia coli [8] = test: Antibacterial activity against Escherichia coli C600 expressing ESBL TEM4; format: functional; summary of the method: as §1
Escherichia coli [9] = test: Antibacterial activity against Escherichia coli C600 expressing ESBL TEM5; format: functional; summary of the method: as §1
Escherichia coli [10] = test: Antibacterial activity against Escherichia coli C600 expressing ESBL TEM6; format: functional; summary of the method: as §1
Escherichia coli [11] = test: Antibacterial activity against Escherichia coli C600 expressing ESBL TEM8; format: functional; summary of the method: as §1
Escherichia coli [12] = test: Antibacterial activity against Escherichia coli C600 expressing ESBL TEM9; format: functional; summary of the method: as §1
Escherichia coli [13] = test: Antibacterial activity against Escherichia coli C600 expressing ESBL SHV2; format: functional; summary of the method: as §1
Escherichia coli [14] = test: Antibacterial activity against Escherichia coli C600 expressing ESBL SHV3; format: functional; summary of the method: as §1
Escherichia coli [15] = test: Antibacterial activity against Escherichia coli C600 expressing ESBL SHV4; format: functional; summary of the method: as §1
Escherichia coli [16] = test: Antibacterial activity against Escherichia coli C600 expressing ESBL OXA2; format: functional; summary of the method: as §1
Escherichia coli [17] = test: Antibacterial activity against Escherichia coli C600 expressing ESBL CTX-M3; format: functional; summary of the method: as §1
Escherichia coli [18] = test: Antibacterial activity against Escherichia coli C600 expressing ESBL CTX-M18; format: functional; summary of the method: as §1
Escherichia coli [19] = test: Antibacterial activity against Escherichia coli C600; format: functional; summary of the method: as §1
Pseudomonas aeruginosa [20] = test: Antibacterial activity against Pseudomonas aeruginosa 22029 expressing metallo beta lactamase; format: functional; summary of the method: as §2
Pseudomonas aeruginosa [21] = test: Antibacterial activity against Pseudomonas aeruginosa KG4001 producing MexEF-OprN efflux pump; format: functional; summary of the method: as §2
Pseudomonas aeruginosa [22] = test: Antibacterial activity against Pseudomonas aeruginosa PAO1; format: functional; summary of the method: as §2
Pseudomonas aeruginosa [23] = test: Antibacterial activity against Pseudomonas aeruginosa PAO4222; format: functional; summary of the method: as §2
Pseudomonas aeruginosa [24] = test: Reduction in susceptibility against Pseudomonas aeruginosa PAO1 after single passage; format: functional, organism-based
Summary of the method: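 PAO1 passaged daily for five consecutive days in fresh Mueller-Hinton broth with twofold drug dilution series. Each next inoculum came from the tube at one-fourth the MIC. MIC change was followed across passages.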

Pseudomonas aeruginosa [25] = test: Antibacterial activity against Pseudomonas aeruginosa 93; format: functional; summary of the method: as §1
Pseudomonas aeruginosa [26] = test: Efficacy against Pseudomonas aeruginosa 93 pulmonary infection in mouse assessed as reduction in bacterial counts at 2 mg/kg, sc; format: functional, organism-based; design: dose 2 mg/kg
Summary of the method: (§3)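 Male ICR mice (4 weeks), made neutropenic with cyclophosphamide 200 mg/kg ip 4 days before infection. Under pentobarbital anesthesia (50 mg/kg iv) they were challenged intranasally with 3.30 log10 CFU of strain 93, grown on tryptic soy agar 35°C 20 h and suspended in saline. Dosed sc twice daily for 3 days from 3 h post-infection. Lung viable counts taken the day after last dose; 6 mice/dose.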

Pseudomonas aeruginosa [27] = test: Efficacy against Pseudomonas aeruginosa 93 pulmonary infection in mouse assessed as reduction in bacterial counts at 10 mg/kg, sc; format: functional, organism-based; design: dose 10 mg/kg; summary of the method: as §3
Escherichia coli [28] = test: Antibacterial activity against Escherichia coli C600 expressing ESBL TEM7; format: functional; summary of the method: as §1
Pseudomonas aeruginosa [29] = test: Antibacterial activity against Pseudomonas aeruginosa; format: functional; summary of the method: as §2
Pseudomonas aeruginosa [30] = test: Antibacterial activity against ceftazidime-resistant Pseudomonas aeruginosa; format: functional; summary of the method: as §2
Pseudomonas aeruginosa [31] = test: Antibacterial activity against imipenem-resistant Pseudomonas aeruginosa; format: functional; summary of the method: as §2
Pseudomonas aeruginosa [32] = test: Antibacterial activity against ciprofloxacin-resistant Pseudomonas aeruginosa; format: functional; summary of the method: as §2
Escherichia coli [33] = test: Antibacterial activity against Escherichia coli C600 expressing TEM1; format: functional; summary of the method: as §1
Escherichia coli [34] = test: Antibacterial activity against Escherichia coli C600 expressing TEM2; format: functional; summary of the method: as §1
Escherichia coli [35] = test: Antibacterial activity against Escherichia coli C600 expressing SHV1; format: functional; summary of the method: as §1
Escherichia coli [36] = test: Antibacterial activity against Escherichia coli C600 expressing OXA1; format: functional; summary of the method: as §1
Pseudomonas aeruginosa [37] = test: Efficacy against Pseudomonas aeruginosa 93 assessed as reduction in bacterial counts in mouse urinary tract infection model at 0.5 mg/kg; format: functional, organism-based; design: dose 0.5 mg/kg; details: Urine
Summary of the method: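 Female ICR mice (4 weeks) were denied water 1 day. Under pentobarbital anesthesia they received 4.32 log10 CFU of strain 93 via the […], which was then clamped 5 h. Dosed sc at 5 h post-challenge plus twice daily for 2 days. Bilateral kidney viable counts taken the day after last treatment; 6 mice/dose.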

CC(C)(O/N=C(\C(=O)N[C@@H]1C(=O)N2C(C(=O)[O-])=C(C[n+]3ccccc3)CS[C@H]12)c1csc(N)n1)C(=O)O [CEFTAZIDIME]
MIC (Pseudomonas aeruginosa [1]): > 128 µg/mL
MIC (Pseudomonas aeruginosa [2]): 32 µg/mL (≈ 58.5 µM)
MIC (Pseudomonas aeruginosa [3]): 2 µg/mL (≈ 3.66 µM)
MIC (Pseudomonas aeruginosa [4]): 2 µg/mL (≈ 3.66 µM)
MIC (Pseudomonas aeruginosa [5]): 0.5 µg/mL (≈ 0.915 µM)
MIC (Pseudomonas aeruginosa [6]): 2 µg/mL (≈ 3.66 µM)
MIC (Escherichia coli [7]): 32 µg/mL (≈ 58.5 µM)
MIC (Escherichia coli [8]): 32 µg/mL (≈ 58.5 µM)
MIC (Escherichia coli [9]): 32 µg/mL (≈ 58.5 µM)
MIC (Escherichia coli [10]): 64 µg/mL (≈ 117 µM)
MIC (Escherichia coli [11]): 128 µg/mL (≈ 234 µM)
MIC (Escherichia coli [12]): 32 µg/mL (≈ 58.5 µM)
MIC (Escherichia coli [13]): 128 µg/mL (≈ 234 µM)
MIC (Escherichia coli [14]): > 128 µg/mL
MIC (Escherichia coli [15]): 128 µg/mL (≈ 234 µM)
MIC (Escherichia coli [16]): 4 µg/mL (≈ 7.32 µM)
MIC (Escherichia coli [17]): 4 µg/mL (≈ 7.32 µM)
MIC (Escherichia coli [18]): 4 µg/mL (≈ 7.32 µM)
MIC (Escherichia coli [19]): 0.25 µg/mL (≈ 0.457 µM)
MIC (Pseudomonas aeruginosa [20]): > 128 µg/mL
MIC (Pseudomonas aeruginosa [21]): 2 µg/mL (≈ 3.66 µM)
MIC (Pseudomonas aeruginosa [22]): 2 µg/mL (≈ 3.66 µM)
MIC (Pseudomonas aeruginosa [23]): 2 µg/mL (≈ 3.66 µM)
Activity (Pseudomonas aeruginosa [24]): Active
MIC (Pseudomonas aeruginosa [25]): 1 µg/mL (≈ 1.83 µM)
Activity (Pseudomonas aeruginosa [26]): Active
Activity (Pseudomonas aeruginosa [27]): Active
MIC (Escherichia coli [28]): 64 µg/mL (≈ 117 µM)
MIC50 (Pseudomonas aeruginosa [29]): 2 µg/mL (≈ 3.66 µM)
MIC90 (Pseudomonas aeruginosa [29]): 16 µg/mL (≈ 29.3 µM)
MIC50 (Pseudomonas aeruginosa [30]): 64 µg/mL (≈ 117 µM)
MIC90 (Pseudomonas aeruginosa [30]): 128 µg/mL (≈ 234 µM)
MIC50 (Pseudomonas aeruginosa [31]): 4 µg/mL (≈ 7.32 µM)
MIC90 (Pseudomonas aeruginosa [31]): 16 µg/mL (≈ 29.3 µM)
MIC50 (Pseudomonas aeruginosa [32]): 8 µg/mL (≈ 14.6 µM)
MIC90 (Pseudomonas aeruginosa [32]): 64 µg/mL (≈ 117 µM)
MIC (Escherichia coli [33]): 0.25 µg/mL (≈ 0.457 µM)
MIC (Escherichia coli [34]): 1 µg/mL (≈ 1.83 µM)
MIC (Escherichia coli [35]): 1 µg/mL (≈ 1.83 µM)
MIC (Escherichia coli [36]): 0.5 µg/mL (≈ 0.915 µM)

C[C@@H](O)[C@H]1C(=O)N2C(C(=O)O)=C(SCCNC=N)C[C@H]12 [IMIPENEM ANHYDROUS]
MIC (Pseudomonas aeruginosa [1]): 0.5 µg/mL (≈ 1.67 µM)
MIC (Pseudomonas aeruginosa [2]): 1 µg/mL (≈ 3.34 µM)
MIC (Pseudomonas aeruginosa [3]): 1 µg/mL (≈ 3.34 µM)
MIC (Pseudomonas aeruginosa [4]): 1 µg/mL (≈ 3.34 µM)
MIC (Pseudomonas aeruginosa [5]): 0.5 µg/mL (≈ 1.67 µM)
MIC (Pseudomonas aeruginosa [6]): 1 µg/mL (≈ 3.34 µM)
MIC (Escherichia coli [7]): 0.25 µg/mL (≈ 0.835 µM)
MIC (Escherichia coli [8]): 0.25 µg/mL (≈ 0.835 µM)
MIC (Escherichia coli [9]): 0.25 µg/mL (≈ 0.835 µM)
MIC (Escherichia coli [10]): 0.25 µg/mL (≈ 0.835 µM)
MIC (Escherichia coli [11]): 0.25 µg/mL (≈ 0.835 µM)
MIC (Escherichia coli [12]): 0.25 µg/mL (≈ 0.835 µM)
MIC (Escherichia coli [13]): 0.25 µg/mL (≈ 0.835 µM)
MIC (Escherichia coli [14]): 0.25 µg/mL (≈ 0.835 µM)
MIC (Escherichia coli [15]): 0.25 µg/mL (≈ 0.835 µM)
MIC (Escherichia coli [16]): 0.25 µg/mL (≈ 0.835 µM)
MIC (Escherichia coli [17]): 0.25 µg/mL (≈ 0.835 µM)
MIC (Escherichia coli [18]): 0.25 µg/mL (≈ 0.835 µM)
MIC (Escherichia coli [19]): 0.25 µg/mL (≈ 0.835 µM)
MIC (Pseudomonas aeruginosa [20]): 128 µg/mL (≈ 428 µM)
MIC (Pseudomonas aeruginosa [21]): 1 µg/mL (≈ 3.34 µM)
MIC (Pseudomonas aeruginosa [22]): 4 µg/mL (≈ 13.4 µM)
MIC (Pseudomonas aeruginosa [23]): 1 µg/mL (≈ 3.34 µM)
Activity (Pseudomonas aeruginosa [24]): Active
MIC (Pseudomonas aeruginosa [25]): 1 µg/mL (≈ 3.34 µM)
Activity (Pseudomonas aeruginosa [26]): Active
Activity (Pseudomonas aeruginosa [27]): Active
Activity (Pseudomonas aeruginosa [37]): Active
MIC (Escherichia coli [28]): 0.25 µg/mL (≈ 0.835 µM)
MIC50 (Pseudomonas aeruginosa [29]): 2 µg/mL (≈ 6.68 µM)
MIC90 (Pseudomonas aeruginosa [29]): 16 µg/mL (≈ 53.4 µM)
MIC50 (Pseudomonas aeruginosa [30]): 16 µg/mL (≈ 53.4 µM)
MIC90 (Pseudomonas aeruginosa [30]): 32 µg/mL (≈ 107 µM)
MIC (Pseudomonas aeruginosa [31]): 16 µg/mL (≈ 53.4 µM)
MIC50 (Pseudomonas aeruginosa [31]): 16 µg/mL (≈ 53.4 µM)
MIC90 (Pseudomonas aeruginosa [31]): 32 µg/mL (≈ 107 µM)
MIC50 (Pseudomonas aeruginosa [32]): 8 µg/mL (≈ 26.7 µM)
MIC90 (Pseudomonas aeruginosa [32]): 16 µg/mL (≈ 53.4 µM)
MIC (Escherichia coli [33]): 0.125 µg/mL (≈ 0.418 µM)
MIC (Escherichia coli [34]): 0.25 µg/mL (≈ 0.835 µM)
MIC (Escherichia coli [35]): 0.25 µg/mL (≈ 0.835 µM)
MIC (Escherichia coli [36]): 0.25 µg/mL (≈ 0.835 µM)

From ChEMBL document CHEMBL1142065, “In vitro and in vivo activities of a new cephalosporin, FR264205, against Pseudomonas aeruginosa” (2007)
